Data from ChEMBL document CHEMBL3352173, “Optimization of pyrrolamide topoisomerase II inhibitors toward identification of an antibacterial clinical candidate (AZD5099)” (J Med Chem, 2014).
Converted amounts (≈) assume the structure as drawn.

Columns and labels:
Staphylococcus aureus [1] = assay: Antimicrobial activity against methicillin-sensitive Staphylococcus aureus by broth microdilution/CLSI method; assay type: functional; settings: Staphylococcus aureus; read-out: MIC
[2] = Solubility of the compound; assay type: physicochemical
DNA gyrase subunit B = DNA gyrase subunit B (Staphylococcus aureus, UniProt P0A0K8); assay: Inhibition of ATPase activity of Staphylococcus aureus GyrB
In short: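 IC50 was determined against S. aureus GyrB in the routine screening assay. The enzyme concentration limits resolution below 10 nM.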

Haemophilus influenzae = assay: Antimicrobial activity against Haemophilus influenzae by broth microdilution/CLSI method; assay type: functional; settings: Haemophilus influenzae; read-out: MIC
[3] = Octanol-phosphate buffer distribution coefficient, log D of the compound at pH 7.4 by shake flask method; assay type: physicochemical
Streptococcus pneumoniae = assay: Antibacterial activity against Streptococcus pneumoniae by broth microdilution/CLSI method; assay type: functional; settings: Streptococcus pneumoniae; read-out: MIC
Streptococcus pyogenes = assay: Antimicrobial activity against Streptococcus pyogenes by broth microdilution/CLSI method; assay type: functional
[4] = Ratio of MIC for methicillin, quinolone-resistant Staphylococcus aureus to fraction unbound in human plasma; assay type: ADME
[5] = Clearance in rat at 10 mg/kg, iv; assay type: ADME, organism-based; set-up: dose 10 mg/kg, route intravenous; settings: in vivo
Escherichia coli [6] = assay: Antimicrobial activity against wild-type Escherichia coli Eco523 by broth microdilution/CLSI method; assay type: functional; settings: Escherichia coli, Eco523; read-out: MIC
[7] = Percentage unbound in human plasma; assay type: ADME, cell-free
Escherichia coli [8] = assay: Antimicrobial activity against Escherichia coli tolC- by broth microdilution/CLSI method; assay type: functional; settings: Escherichia coli; read-out: MIC
Moraxella catarrhalis = assay: Antimicrobial activity against Moraxella catarrhalis by broth microdilution/CLSI method; assay type: functional; settings: Moraxella catarrhalis; read-out: MIC
Staphylococcus aureus [9] = assay: Antimicrobial activity against methicillin, quinolone-resistant Staphylococcus aureus by broth microdilution/CLSI method; assay type: functional; settings: Staphylococcus aureus; read-out: MIC

Chain of DNA gyrase subunit B (P0A0K8 whole entry): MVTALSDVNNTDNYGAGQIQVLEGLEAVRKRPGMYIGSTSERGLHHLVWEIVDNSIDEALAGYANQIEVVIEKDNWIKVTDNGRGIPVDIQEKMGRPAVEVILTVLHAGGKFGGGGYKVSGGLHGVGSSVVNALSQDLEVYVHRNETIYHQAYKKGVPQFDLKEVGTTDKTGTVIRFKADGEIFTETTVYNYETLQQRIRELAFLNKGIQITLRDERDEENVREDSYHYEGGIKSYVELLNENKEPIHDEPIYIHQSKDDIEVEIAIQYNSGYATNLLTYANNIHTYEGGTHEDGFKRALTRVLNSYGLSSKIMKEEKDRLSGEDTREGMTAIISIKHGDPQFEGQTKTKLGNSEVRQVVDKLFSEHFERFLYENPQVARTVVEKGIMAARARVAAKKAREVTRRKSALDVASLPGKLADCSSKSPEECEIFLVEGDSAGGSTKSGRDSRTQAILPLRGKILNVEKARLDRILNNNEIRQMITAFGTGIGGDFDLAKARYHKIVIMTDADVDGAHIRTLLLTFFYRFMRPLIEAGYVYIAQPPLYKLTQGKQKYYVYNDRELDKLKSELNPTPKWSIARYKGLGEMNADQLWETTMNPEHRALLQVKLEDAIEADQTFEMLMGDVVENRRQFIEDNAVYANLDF

Row | SMILES | MIC (Staphylococcus aureus [1]) [µg/mL] | solubility [2] [µM] | IC50 (DNA gyrase subunit B) [nM] | MIC (Haemophilus influenzae) [µg/mL] | logD [3] | MIC (Streptococcus pneumoniae) [µg/mL] | MIC (Streptococcus pyogenes) [µg/mL] | Ratio [4] | clearance [5] [mL/min/kg] | MIC (Escherichia coli [6]) [µg/mL] | fraction unbound [7] | MIC (Escherichia coli [8]) [µg/mL] | MIC (Moraxella catarrhalis) [µg/mL] | MIC (Staphylococcus aureus [9]) [µg/mL]
1 | CO[C@H]1CN(c2nc(C(=O)NC3COC(C)(C)OC3)c(C(=O)O)s2)CC[C@H]1NC(=O)c1[nH]c(C)c(Cl)c1Cl | < 0.06 | > 1000 | < 10 | 0.16 (≈ 0.271 µM) | 1.2 | 0.016 (≈ 0.0271 µM) | 0.016 (≈ 0.0271 µM) | < 1.8 | 38 | 14 (≈ 23.7 µM) | 0.036 | 0.76 (≈ 1.29 µM) | 0.008 (≈ 0.0135 µM) | –
2 | CO[C@H]1CN(c2nc(C(=O)NCC3OCCO3)c(C(=O)O)s2)CC[C@H]1NC(=O)c1[nH]c(C)c(Cl)c1Cl | 0.063 (≈ 0.112 µM) | 940 (≈ 529 µg/mL) | < 10 | 0.1 (≈ 0.178 µM) | 0.76 | 0.04 (≈ 0.0711 µM) | 0.02 (≈ 0.0356 µM) | 3.6 | 33 | > 8 | 0.028 | 0.79 (≈ 1.4 µM) | 0.013 (≈ 0.0231 µM) | 0.1 (≈ 0.178 µM)
3 | CO[C@H]1CN(c2nc(-c3ccncn3)c(C(=O)O)s2)CC[C@H]1NC(=O)c1[nH]c(C)c(Cl)c1Cl | < 0.06 | 350 (≈ 179 µg/mL) | < 10 | 0.12 (≈ 0.235 µM) | 1.7 | < 0.06 | < 0.06 | 0.74 | 3.8 | 16 (≈ 31.3 µM) | 0.042 | 0.5 (≈ 0.978 µM) | < 0.06 | 0.031 (≈ 0.0606 µM)
4 | CO[C@H]1CN(c2nc(C)c(C(=O)O)s2)CC[C@H]1NC(=O)c1[nH]c(C)c(Cl)c1Cl | 0.031 (≈ 0.0693 µM) | 450 (≈ 201 µg/mL) | < 10 | 0.072 (≈ 0.161 µM) | 1.2 | 0.013 (≈ 0.0291 µM) | < 0.008 | 2.9 | 26 | > 8 | 0.018 | 0.25 (≈ 0.559 µM) | 0.008 (≈ 0.0179 µM) | 0.053 (≈ 0.118 µM)
5 | CO[C@H]1CN(c2nc3cccc(C(=O)O)c3s2)CC[C@H]1NC(=O)c1[nH]c(C)c(Cl)c1Cl | 0.031 (≈ 0.0641 µM) | < 1 | < 10 | 0.031 (≈ 0.0641 µM) | 1.7 | 0.032 (≈ 0.0662 µM) | – | > 31 | 60 | 8 (≈ 16.6 µM) | < 0.01 | 0.25 (≈ 0.517 µM) | < 0.001 | 0.031 (≈ 0.0641 µM)
6 | CO[C@H]1CN(c2nc(C(=O)O)cs2)CC[C@H]1NC(=O)c1[nH]c(C)c(Cl)c1Cl | 0.2 (≈ 0.462 µM) | 930 (≈ 403 µg/mL) | < 10 | 0.1 (≈ 0.231 µM) | 0.25 | 0.2 (≈ 0.462 µM) | 0.035 (≈ 0.0808 µM) | 15 | 49 | > 8 | 0.022 | 0.1 (≈ 0.231 µM) | 0.05 (≈ 0.115 µM) | 0.32 (≈ 0.738 µM)
7 | COCn1ccnc1-c1nc(N2CC[C@@H](NC(=O)c3[nH]c(C)c(Cl)c3Cl)[C@@H](OC)C2)sc1C(=O)O | < 0.06 | 170 (≈ 92.4 µg/mL) | < 10 | 0.5 (≈ 0.92 µM) | 0.24 | < 0.06 | < 0.06 | < 0.9 | 27 | 16 (≈ 29.4 µM) | 0.071 | 0.25 (≈ 0.46 µM) | < 0.06 | –
8 | CNC(=O)c1nc(N2CC[C@@H](NC(=O)c3[nH]c(C)c(Cl)c3Cl)[C@@H](OC)C2)sc1C(=O)O | 0.063 (≈ 0.128 µM) | 56 (≈ 27.5 µg/mL) | < 10 | 0.14 (≈ 0.285 µM) | 1.3 | 0.016 (≈ 0.0326 µM) | 0.013 (≈ 0.0265 µM) | 3.15 | 14 | 18 (≈ 36.7 µM) | 0.02 | 0.3 (≈ 0.612 µM) | 0.011 (≈ 0.0224 µM) | 0.063 (≈ 0.128 µM)
9 | CO[C@H]1CN(c2nc(CN3CCOCC3)c(C(=O)O)s2)CC[C@H]1NC(=O)c1[nH]c(C)c(Cl)c1Cl (racemic) | 2 (≈ 3.76 µM) | > 1000 | < 10 | 4 (≈ 7.51 µM) | 1.4 | 0.25 (≈ 0.47 µM) | 0.25 (≈ 0.47 µM) | 35 | 0.25 | 0.13 (≈ 0.244 µM) | 0.057 | > 8 | 1 (≈ 1.88 µM) | 2 (≈ 3.76 µM)
10 | COCC(COC)(COC)NC(=O)c1nc(N2CC[C@@H](NC(=O)c3[nH]c(C)c(Cl)c3Cl)[C@@H](OC)C2)sc1C(=O)O | 0.031 (≈ 0.0498 µM) | 720 (≈ 448 µg/mL) | < 10 | 0.15 (≈ 0.241 µM) | 1.9 | 0.016 (≈ 0.0257 µM) | 0.016 (≈ 0.0257 µM) | 0.66 | 18 | 29 (≈ 46.6 µM) | 0.047 | 1.3 (≈ 2.09 µM) | 0.008 (≈ 0.0129 µM) | 0.031 (≈ 0.0498 µM)
11 | CO[C@H]1CN(c2nc(C(=O)NCC3(C)OCCO3)c(C(=O)O)s2)CC[C@H]1NC(=O)c1[nH]c(C)c(Cl)c1Cl | 0.063 (≈ 0.109 µM) | 620 (≈ 357 µg/mL) | < 10 | 0.11 (≈ 0.191 µM) | 1 | 0.016 (≈ 0.0278 µM) | 0.016 (≈ 0.0278 µM) | 2.6 | 34 | 11 (≈ 19.1 µM) | 0.032 | 0.5 (≈ 0.867 µM) | 0.016 (≈ 0.0278 µM) | 0.084 (≈ 0.146 µM)
12 | CO[C@H]1CN(c2nc(C(C)=O)c(C(=O)O)s2)CC[C@H]1NC(=O)c1[nH]c(C)c(Cl)c1Cl | 0.063 (≈ 0.133 µM) | 890 (≈ 423 µg/mL) | < 10 | 0.15 (≈ 0.316 µM) | 0.36 | 0.02 (≈ 0.0421 µM) | 0.02 (≈ 0.0421 µM) | 3.7 | 9.3 | 30 (≈ 63.1 µM) | 0.019 | 0.26 (≈ 0.547 µM) | 0.02 (≈ 0.0421 µM) | 0.063 (≈ 0.133 µM)
13 | CO[C@H]1CN(c2nc(-c3cncc(OCCN(C)C)n3)c(C(=O)O)s2)CC[C@H]1NC(=O)c1[nH]c(C)c(Cl)c1Cl | 0.13 (≈ 0.217 µM) | 770 (≈ 461 µg/mL) | < 10 | 0.23 (≈ 0.384 µM) | 0.8 | 0.011 (≈ 0.0184 µM) | 0.031 (≈ 0.0518 µM) | 5.1 | 9.6 | 60 (≈ 100 µM) | 0.037 | 0.23 (≈ 0.384 µM) | – | 0.19 (≈ 0.317 µM)
14 | CO[C@H]1CN(c2nc(-c3nc(C)no3)c(C(=O)O)s2)CC[C@H]1NC(=O)c1[nH]c(C)c(Cl)c1Cl | 0.13 (≈ 0.252 µM) | 630 (≈ 325 µg/mL) | < 10 | 0.13 (≈ 0.252 µM) | 0.07 | < 0.06 | < 0.06 | 8.7 | 110 | 32 (≈ 62.1 µM) | 0.015 | 0.5 (≈ 0.97 µM) | < 0.06 | 0.13 (≈ 0.252 µM)
15 | COc1cc(OC)nc(-c2nc(N3CC[C@@H](NC(=O)c4[nH]c(C)c(Cl)c4Cl)[C@@H](OC)C3)sc2C(=O)O)n1 | 0.025 (≈ 0.0437 µM) | – | < 10 | 0.25 (≈ 0.437 µM) | 1.7 | 0.016 (≈ 0.028 µM) | 0.016 (≈ 0.028 µM) | 1.4 | 6.3 | 32 (≈ 56 µM) | 0.036 | 1 (≈ 1.75 µM) | 0.016 (≈ 0.028 µM) | 0.05 (≈ 0.0875 µM)
